ChEMBL document CHEMBL1156163, “(18)F Labeled benzimidazole derivatives as potential radiotracer for positron emission tomography (PET) tumor imaging” (Bioorg Med Chem, 2010)

Key:
Liver [1] = assay: Biodistribution in mouse S180 cells xenografted Kunming mouse liver at 10 to 20 uCi, iv after 5 mins by gamma counting; type: ADME, organism-based, CCRF S-180; settings: in vivo
Blood [2] = assay: Biodistribution in mouse S180 cells xenografted Kunming mouse blood at 10 to 20 uCi, iv after 120 mins by gamma counting; type: ADME, organism-based, CCRF S-180; settings: in vivo, 2 h
Blood [3] = assay: Biodistribution in mouse S180 cells xenografted Kunming mouse blood at 10 to 20 uCi, iv after 30 mins by gamma counting; type: ADME, organism-based, CCRF S-180; settings: in vivo, 0.5 h
[4] = Ratio of drug uptake in tumor to brain of mouse S180 cells xenografted Kunming mouse at 10 to 20 uCi, iv after 30 mins by gamma counting; type: ADME, organism-based, CCRF S-180; settings: in vivo, 0.5 h
Stomach [5] = assay: Biodistribution in mouse S180 cells xenografted Kunming mouse stomach at 10 to 20 uCi, iv after 15 mins by gamma counting; type: ADME, organism-based, CCRF S-180; settings: in vivo, 0.25 h
Outline: (§1)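 Female Kunming mice with subcutaneous S180 tumors (5 × 10^6 cells into right front flank, no anesthesia), used 7–14 days after inoculation at 18–22 g. Tracer in saline (10–20 µCi, 100 µL) given by tail vein; mice killed at 5, 15, 30, 60 and 120 min. Tissues excised, blotted, weighed and gamma-counted with decay correction. Reported as %ID/g, mean ± SD, n = 4.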

Stomach [6] = assay: Biodistribution in mouse S180 cells xenografted Kunming mouse stomach at 10 to 20 uCi, iv after 120 mins by gamma counting; type: ADME, organism-based, CCRF S-180; settings: in vivo, 2 h; outline: as §1
[7] = Biodistribution in mouse S180 cells xenografted Kunming mouse tumor at 10 to 20 uCi, iv after 5 mins by gamma counting; type: ADME, organism-based, Neoplasm, CCRF S-180; settings: in vivo
Brain [8] = assay: Biodistribution in mouse S180 cells xenografted Kunming mouse brain at 10 to 20 uCi, iv after 5 mins by gamma counting; type: ADME, organism-based, CCRF S-180; settings: in vivo
Pancreas [9] = assay: Biodistribution in mouse S180 cells xenografted Kunming mouse pancreas at 10 to 20 uCi, iv after 30 mins by gamma counting; type: ADME, organism-based, CCRF S-180; settings: in vivo, 0.5 h
Muscle tissue [10] = assay: Biodistribution in mouse S180 cells xenografted Kunming mouse muscle at 10 to 20 uCi, iv after 120 mins by gamma counting; type: ADME, organism-based, CCRF S-180; settings: in vivo, 2 h
Brain [11] = assay: Biodistribution in mouse S180 cells xenografted Kunming mouse brain at 10 to 20 uCi, iv after 30 mins by gamma counting; type: ADME, organism-based, CCRF S-180; settings: in vivo, 0.5 h
Pancreas [12] = assay: Biodistribution in mouse S180 cells xenografted Kunming mouse pancreas at 10 to 20 uCi, iv after 15 mins by gamma counting; type: ADME, organism-based, CCRF S-180; settings: in vivo, 0.25 h
[13] = Ratio of drug uptake in tumor to blood of mouse S180 cells xenografted Kunming mouse at 10 to 20 uCi, iv after 30 mins by gamma counting; type: ADME, organism-based, CCRF S-180; settings: tumour, 0.5 h
Kidney = assay: Biodistribution in mouse S180 cells xenografted Kunming mouse kidney at 10 to 20 uCi, iv after 15 mins by gamma counting; type: ADME, organism-based, CCRF S-180; settings: in vivo, 0.25 h
[14] = Octanol-water partition coefficient, log P at pH 7.4 after 5 mins; type: physicochemical
Outline: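 Shake-flask partition using 2.5 mL n-octanol and 2.5 mL 0.01 M PBS pH 7.4, with 0.01 mL radioactive sample added. Mixed vigorously for 5 min at room temperature, then centrifuged. Radioactivity counted in 0.01 mL of each phase.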

Heart = assay: Biodistribution in mouse S180 cells xenografted Kunming mouse heart at 10 to 20 uCi, iv after 5 mins by gamma counting; type: ADME, organism-based, CCRF S-180; settings: in vivo
Liver [15] = assay: Biodistribution in mouse S180 cells xenografted Kunming mouse liver at 10 to 20 uCi, iv after 120 mins by gamma counting; type: ADME, organism-based, CCRF S-180; settings: in vivo, 2 h
Muscle tissue [16] = assay: Biodistribution in mouse S180 cells xenografted Kunming mouse muscle at 10 to 20 uCi, iv after 5 mins by gamma counting; type: ADME, organism-based, CCRF S-180; settings: in vivo
Stomach [17] = assay: Biodistribution in mouse S180 cells xenografted Kunming mouse stomach at 10 to 20 uCi, iv after 30 mins by gamma counting; type: ADME, organism-based, CCRF S-180; settings: in vivo, 0.5 h; outline: as §1
[18] = Ratio of drug uptake in tumor to brain of mouse S180 cells xenografted Kunming mouse at 10 to 20 uCi, iv after 5 mins by gamma counting; type: ADME, organism-based, CCRF S-180; settings: in vivo
Stomach [19] = assay: Biodistribution in mouse S180 cells xenografted Kunming mouse stomach at 10 to 20 uCi, iv after 60 mins by gamma counting; type: ADME, organism-based, CCRF S-180; settings: in vivo, 1 h; outline: as §1
Stomach [20] = assay: Biodistribution in mouse S180 cells xenografted Kunming mouse stomach at 10 to 20 uCi, iv after 5 mins by gamma counting; type: ADME, organism-based, CCRF S-180; settings: in vivo; outline: as §1
Plasma = assay: Metabolic stability in mouse plasma at 100 to 150 uCi after 3 hrs by HPLC analysis; type: ADME, cell-free
Outline: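 Radiotracer (100–150 µCi, 50 µL) incubated in 0.5 mL mouse plasma for 3 h. Plasma then mixed with 1 mL CH3CN and centrifuged 5 min at 13,200 rpm. Supernatant passed through a C18 Sep-Pak and analysed by HPLC.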

[21] = Ratio of drug uptake in tumor to muscle of mouse S180 cells xenografted Kunming mouse at 10 to 20 uCi, iv after 60 mins by gamma counting; type: ADME, organism-based, CCRF S-180; settings: in vivo, 1 h

Row | SMILES | Drug uptake (Liver [1]) | Drug uptake (Blood [2]) | Drug uptake (Blood [3]) | Ratio [4] | Drug uptake [7] | Drug uptake (Brain [8]) | Drug uptake (Pancreas [9]) | Drug uptake (Muscle tissue [10]) | Drug uptake (Brain [11]) | Drug uptake (Pancreas [12]) | Ratio [13] | Drug uptake (Kidney) | Drug uptake (Heart) | Drug uptake (Liver [15]) | Drug uptake (Muscle tissue [16]) | Ratio [18] | Ratio [21] | other results
1 | CCCc1nc2c(C)cc(C(=O)O)cc2n1CC[18F] | 4.13 % ID/g | 0.3 % ID/g | 1.36 % ID/g | 4.81 | 2.28 % ID/g | 1.03 % ID/g | 1.03 % ID/g | 0.19 % ID/g | 0.31 % ID/g | 1 % ID/g | 1.09 | 13.79 % ID/g | 4.48 % ID/g | 0.38 % ID/g | 1.78 % ID/g | 2.21 | 2.19 | Drug uptake (Stomach [5]): 4.33 % ID/g; Drug uptake (Stomach [6]): 1.14 % ID/g; logD at 5 min [14]: -0.5; Drug uptake (Stomach [17]): 3.87 % ID/g; Drug uptake (Stomach [19]): 3.23 % ID/g; Drug uptake (Stomach [20]): 5.52 % ID/g; Stability (Plasma): Stable
2 | N[C@@H](Cc1ccc(OCC[18F])cc1)C(=O)O [FLORETYROSINE F18] | 7.67 % ID/g | 1.12 % ID/g | 3.23 % ID/g | 2.54 | 2.08 % ID/g | 0.99 % ID/g | 0.11 % ID/g | 2.1 % ID/g | 1.29 % ID/g | 0.22 % ID/g | 1.02 | 6.79 % ID/g | 5.89 % ID/g | 1.22 % ID/g | 2.88 % ID/g | 2.1 | 1.23 | 
3 | OC[C@H]1O[C@@H](O)[C@H]([18F])[C@@H](O)[C@@H]1O [FLUDEOXYGLUCOSE-F18] | 1.35 % ID/g | 0.11 % ID/g | 0.16 % ID/g | 0.61 | 1.27 % ID/g | 2.4 % ID/g | 0.9 % ID/g | 0.78 % ID/g | 3.07 % ID/g | 0.95 % ID/g |  | 1.04 % ID/g | 2.6 % ID/g | 0.2 % ID/g | 1.56 % ID/g | 0.53 | 2.23 | 
